Measured values from different studies.
Each line is one published result; the experiments were not run side by side. Converted amounts (≈) assume the structure as drawn.

| SMILES | target or system | assay | test system | setting | endpoint | result |
| --- | --- | --- | --- | --- | --- | --- |
| CC(C)(C)c1cc(NC(=O)Nc2ccc(-c3cn4c(n3)sc3cc(OCCN5CCOCC5)ccc34)cc2)no1 | 22Rv1 | cell growth or viability |  | 72 h | GI50 | > 10000 nM |
| COc1ccc(NC(=O)NCc2cn(Cc3ccc(Br)cc3)nn2)cc1 | NCI-H1299 | cell growth or viability, CCK-8 |  | 50 µM, 72 h | viability | 91.9% |
| COc1ccc(N=Nc2c(N)nn3c(-c4ccco4)cc(-c4ccc(OCc5ccccc5)cc4)nc23)cc1 | Enterobacter cloacae | microbial killing | ATCC23355 |  | MBC | 62.5 µg/mL (≈ 121 µM) |
| COc1ccc(NC(=O)NCc2cn(Cc3ccc(Cl)cc3)nn2)cc1 | NCI-H1299 | cell growth or viability, CCK-8 |  | 50 µM, 72 h | viability | 79.3% |
| O=C(Nc1ccc(Cl)cc1)Nc1cccc(-c2cn(Cc3ccc(Cl)cc3)nn2)c1 | NCI-H1299 | cell growth or viability, CCK-8 |  | 50 µM, 72 h | viability | 76.3% |
| Nc1nn2c(-c3ccco3)cc(-c3ccc(OCc4ccccc4)cc3)nc2c1N=Nc1ccc(F)cc1 | Enterobacter cloacae | microbial killing | ATCC23355 |  | MBC | 62.5 µg/mL (≈ 124 µM) |
| O=C(NCc1cn(Cc2ccc(Br)cc2)nn1)Nc1ccc(Cl)cc1 | NCI-H1299 | cell growth or viability, CCK-8 |  | 50 µM, 72 h | viability | 91.5% |
| Cc1n[nH]c2ccc3nc(-c4ccc(C(=O)NCCN(C)C)cc4)c4c(c3c12)CCCC4 | 22Rv1 | cell growth or viability |  | 72 h | GI50 | 1780 nM |
| O=C(Nc1ccc(Cl)cc1)Nc1ccc(-c2cn(Cc3ccc(Br)cc3)nn2)cc1 | NCI-H1299 | cell growth or viability, CCK-8 |  | 50 µM, 72 h | viability | 89.9% |
| COc1ccc(NC(=O)Nc2ccc(-c3cn(Cc4ccc(Br)cc4)nn3)cc2)cc1 | NCI-H1299 | cell growth or viability, CCK-8 |  | 50 µM, 72 h | viability | 106% |
| O=C(NCc1cn(Cc2ccc(Br)cc2)nn1)Nc1ccccc1Br | NCI-H1299 | cell growth or viability, CCK-8 |  | 50 µM, 72 h | viability | 89.2% |
| COc1ccc(NC(=O)Nc2ccc(-c3cn(Cc4ccc(Cl)cc4)nn3)cc2)cc1 | NCI-H1299 | cell growth or viability, CCK-8 |  | 50 µM, 72 h | viability | 97.9% |
| CC[C@H]1OC(=O)[C@H](C)[C@@H](O[C@H]2C[C@@](C)(OC)[C@@H](O)[C@H](C)O2)[C@H](C)[C@@H](O[C@@H]2O[C@H](C)C[C@H](N(C)C)[C@H]2O)[C@](C)(O)C[C@@H](C)CN(C)[C@H](C)[C@@H](O)[C@]1(C)O | Serratia marcescens | microbial growth | ATCC8100 |  | MIC | < 98 µg/mL |
| Cc1ccc(N=Nc2c(N)nn3c(-c4ccco4)cc(-c4ccc(OCc5ccccc5)cc4)nc23)cc1 | Enterobacter cloacae | microbial killing | ATCC23355 |  | MBC | 125 µg/mL (≈ 250 µM) |
| Cc1ccc2[nH]nc(-c3nnc(Nc4ccc(C(F)(F)F)cc4)s3)c2c1 | Serratia marcescens | microbial growth | ATCC8100 |  | MIC | 62.8 µg/mL (≈ 167 µM) |
| COc1ccc(NC(=O)Nc2cccc(-c3cn(Cc4ccc(Br)cc4)nn3)c2)cc1 | NCI-H1299 | cell growth or viability, CCK-8 |  | 50 µM, 72 h | viability | 151% |
| Nc1nn2c(-c3ccc(Cl)cc3Cl)cc(-c3ccc(OCc4ccccc4)cc3)nc2c1N=Nc1ccc(F)cc1 | Enterobacter cloacae | microbial killing | ATCC23355 |  | MBC | 62.5 µg/mL (≈ 107 µM) |
| Cc1ccc2[nH]nc(-c3nnc(Nc4ccc(Cl)cc4)s3)c2c1 | Serratia marcescens | microbial growth | ATCC8100 |  | MIC | 65.8 µg/mL (≈ 192 µM) |
